Source: PubChem (Sanford-Burnham Center for Chemical Genomics)
The list is not random: actives were taken first. Their share in the collection is about 0.79%.
bIAP inh: bovine intestinal alkaline phosphatase inhibitors, primary screen, selectivity assay for TNAP inhibitor project, biochemical, bovine IAP, CDP-star luminescence; alkaline phosphatase, intestinal [Bos taurus]; purified bovine IAP, 30 min; inhibition, % at 20 µM; 190,000 tested, under 10 active;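 active = over 50% inhibition of intestinal alkaline phosphatase at 20 µM in the single-dose screen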
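System: Purified bovine intestinal alkaline phosphatase (IAP) enzyme | Input: IAP diluted 1/65,000,000 in the well | Also added: CDP-star chemiluminescent phosphatase substrate, 30 µM final | Dosing: 20 µM single dose | Times: Enzyme reaction for 30 min at room temperature | Detection: Luminescence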
bIAP act: bovine intestinal alkaline phosphatase activators, primary screen, biochemical, bovine IAP, CDP-star luminescence; alkaline phosphatase, intestinal [Bos taurus]; purified bovine IAP, 30 min; active compounds read high; fold of DMSO-control signal, blank-subtracted; activation factor at 20 µM; hit rate 0.17% among 200,000; AID 1016, 2008;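 active = activation factor of 2 or more at 20 µM, a signal rise over negative controls twice the positive control's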
hIAP activ: human IAP activators, primary screen, biochemical, luminescence, uHTS | Intestinal-type alkaline phosphatase (Homo sapiens), P09923 | purified human IAP, CDP-Star luminescence, 30 min; active compounds read high; 1 = vehicle-only enzyme, 0 = enzyme-free background | activation factor at 10 µM | hit rate 0.16% among 330,000 | AID 2524, 2010;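 active = activation factor of the enzyme at least 2-fold when tested at 20 µM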
Target sequence (P09923 whole entry, looked up): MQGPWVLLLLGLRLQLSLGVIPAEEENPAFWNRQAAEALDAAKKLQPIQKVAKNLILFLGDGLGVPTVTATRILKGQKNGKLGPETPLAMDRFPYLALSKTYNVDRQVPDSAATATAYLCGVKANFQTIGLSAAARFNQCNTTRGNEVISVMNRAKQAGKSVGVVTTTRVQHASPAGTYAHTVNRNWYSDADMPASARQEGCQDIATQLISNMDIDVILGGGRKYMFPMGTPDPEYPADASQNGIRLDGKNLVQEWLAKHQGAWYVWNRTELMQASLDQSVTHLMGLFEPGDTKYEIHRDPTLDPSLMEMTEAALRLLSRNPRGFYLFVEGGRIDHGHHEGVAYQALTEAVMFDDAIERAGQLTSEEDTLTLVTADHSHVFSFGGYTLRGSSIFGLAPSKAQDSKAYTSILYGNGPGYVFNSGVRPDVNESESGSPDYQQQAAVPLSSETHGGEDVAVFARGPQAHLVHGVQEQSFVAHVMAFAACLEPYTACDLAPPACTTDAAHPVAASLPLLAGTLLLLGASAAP
mIAP act: activators of mouse IAP, primary screen, biochemical, luminescence, uHTS; muIAP, CDP-Star luminescence, 30 min; active compounds read high; 1 = vehicle-only enzyme signal, 0 = enzyme-free wells; activation factor at 10 µM; hit rate 0.24% among 330,000;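 active = activation factor of at least 2 at 20 µM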
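also added = chemiluminescent substrate CDP-Star | test system = mouse IAP enzyme | signal = chemiluminescence readout | compound = DMSO-dissolved test compounds | incubation = 30 min at room temperature | benchmarks = DMSO wells, no-enzyme wells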
hIAP inh: human IAP inhibitors, primary screen, biochemical, luminescence, uHTS; inhibition, % at 10 µM; hit rate 0.12% among 330,000; purified IAP, CDP-Star luminescence, 30 min; Intestinal-type alkaline phosphatase (Homo sapiens), P09923;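 active = inhibition reaching a set limit with compound at 10 µM in the primary screen, cut at about 35% in these data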;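 note: plate controls were DMSO wells with enzyme for no effect and no-enzyme buffer wells for full effect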
mIAP inh: inhibitors of mouse IAP, primary screen, biochemical, luminescence, uHTS | purified mouse IAP, CDP-Star luminescence, 30 min | hit rate 0.2% among 330,000 | inhibition, % at 10 µM | intestinal alkaline phosphatase [Mus musculus];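 active = inhibition of at least 40% at 10 µM in the primary screen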;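 note: plate controls were DMSO with enzyme for no effect and no enzyme wells for full effect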
* marks the source's active call; other numbers are inactive results; i = inactive; x = no result shown.

SMILES	bIAP inh	bIAP act	hIAP activ	mIAP act	hIAP inh	mIAP inh
Cc1ccc(NC(=O)NCCCCc2ccccc2)cc1	x	x	1.1	1.6	-8	-62
Cc1ccc(-n2c(SCC(N)=O)nnc2-c2cccnc2)c(C)c1	3	1	0.99	2*	1	-103
Cc1cc(C)cc(NC(=S)NCc2ccc3[nH]c4c(c3c2)CCCC4)c1	12	0.9	0.9	2.8*	10	-175
O=C(NCc1ccccc1)NC1(C(=O)N2CCN(c3ccccc3)CC2)CCCCC1	-113	2.1*	0.9	2.3*	10	-125
COC(=O)c1cccc(NC(=O)NC23CC4CC(CC(C4)C2)C3)c1	2	1	0.98	2.6*	2	-156
COc1ccc(C(CC(=O)Nc2cc(OC)cc(OC)c2)n2cccc2)cc1 (stereo not given)	10	0.9	1.2	2.2*	-20	-122
Oc1cccc(C=Nc2cccc3ccccc23)c1O	x	x	1.1	0.62	-5	38
NC1=NC2(CCCCC2)N=C(Nc2ccc(F)cc2F)N1	-26	1.3	0.88	0.99	12	1
COc1ccc(CCN2CCCn3c2nc2c3c(=O)n(CC(C)C)c(=O)n2C)cc1OC	x	x	0.91	0.99	9	1
CN(C(=O)COC(=O)c1cc([N+](=O)[O-])ccc1Cl)c1ccccc1	x	x	0.97	1.1	3	-15
Cc1ccccc1-c1cc(C(=O)NCc2cccc(Br)c2)n(CC2CC(c3cccnc3)=NO2)n1 (stereo not given)	x	x	1	2*	-4	-100
Fc1ccccc1CNC(=S)Nc1cccc(C(F)(F)F)c1	11	0.9	0.78	2.7*	22	-167
C[C@@H]1CN([C@H](C)CO)C(=O)Cc2cc(NS(=O)(=O)c3ccc(Cl)cc3)ccc2O[C@H]1CN(C)Cc1ccc(C(F)(F)F)cc1	x	x	1	0.96	-2	4
S=C(NCc1ccccc1)NCc1ccc(CNC(=S)NCc2ccccc2)cc1	38	0.6	1.4	3.2*	-44	-222
COc1ccc(S(=O)(=O)N2CCC(C(=O)Nc3cccc(Cl)c3)CC2)cc1OC	1	1	1.1	2.8*	-11	-176
CN(C)c1ccc(NC(=O)Nc2cccc(Cl)c2)cc1	4	1	0.87	1.2	13	-20
C[C@@H]1CN([C@@H](C)CO)C(=O)Cc2cc(NC(=O)Nc3cccc4ccccc34)ccc2O[C@@H]1CN(C)S(C)(=O)=O	x	x	0.87	2.3*	13	-127
CC(C)c1ccc(C(=O)NNC(=O)c2n[nH]c(=O)c3ccccc23)cc1	x	x	1.8	0.89	-82	11
Cc1ccc(N2C(=O)CSCC2=O)cc1	5	1	1.1	0.99	-8	1
COc1cc(/C=c2\s/c(=C(/C#N)C(=O)N3CCCC3)n(-c3ccccc3)c2=O)ccc1O	x	0.4	1	0.58	-1	42*
COc1ccc(C(CNC(=O)c2cncc(Br)c2)N(C)C)cc1 (stereo not given)	-15	1.2	0.98	0.97	2	3
O=C(COc1cc(Cl)c(Cl)cc1Cl)NC(=O)Nc1ccc2c(c1)OCCO2	-164	2.6*	1	1	0	-4
Cc1ccc(NC(=O)C2CCN(S(=O)(=O)c3ccc(N4CCCC4=O)cc3)CC2)cc1Cl	x	x	1.8	2.6*	-81	-163
C[C@H](CO)N1C[C@H](C)[C@@H](CN(C)C(=O)Nc2ccc(C(F)(F)F)cc2)Oc2ccc(NC(=O)Nc3ccccc3)cc2C1=O	x	x	1.1	2.4*	-10	-143
S=C(Nc1ccccc1Oc1ccccc1)NC1CCCC1	-1	1	1.1	1.4	-5	-43
SMILES	bIAP inh	bIAP act	hIAP activ	mIAP act	hIAP inh	mIAP inh
O=C(Nc1cccc(Cl)c1)NC1(C(=O)NCc2cccs2)CCCCC1	-6	1.1	1.1	2.2*	-14	-121
O=C(c1ccco1)N1CCN(c2ncnc3c(-c4ccc(Cl)cc4)nsc23)CC1	x	x	0.88	0.89	12	11
Oc1cc(O)cc(/C=C/c2ccc(O)c(O)c2)c1	x	x	0.94	0.22	6	78*
CC(C)(CC(=O)O)CC(=O)N1CCN(c2nc3cc(Cl)ccc3s2)CC1	x	x	1	0.94	0	6
CN(C(=O)c1ccccc1)C1c2c(ccc3ccccc23)OCC1CO (stereo not given)	x	x	0.93	0.99	7	1
CC(=O)N1CCN(C(=O)c2cc3c(s2)CCC(C)C3)CC1 (stereo not given)	x	x	1.1	1.1	-7	-6
Cc1ccc(C(=O)Cn2c(=N)n(N)c3ccccc32)cc1	x	x	1.1	0.93	-11	7
S=C(NCC1CCCO1)Nc1ccc(Cl)c(Cl)c1 (stereo not given)	10	0.9	0.98	1.2	2	-18
O=C(Nc1ccc(C(F)(F)F)cc1)N1CCN(c2ccnc3cc(Cl)ccc23)CC1	x	x	0.84	1	16	-2
CCN(CCNC(=O)C1CCN(Cc2nc(-c3cccc(Cl)c3)oc2C)CC1)c1ccccc1	-187	2.9*	0.9	1.4	10	-39
COc1ccc(CNC(=O)C(C)n2ccc3cc(S(=O)(=O)N4CCCCCC4)ccc32)cc1 (stereo not given)	x	x	1.4	2.1*	-38	-107
Cc1ccc(S(=O)(=O)N(C)C)cc1NC(=S)NC12CC3CC(CC(C3)C1)C2	x	0.3	x	x	x	x
CCSc1nnc(NC(=O)C2CSC3(C)CCC(=O)N23)s1 (stereo not given)	x	x	1	1.1	-3	-9
Fc1cccc(NC(=S)NCc2ccc(Cl)cc2)c1	5	0.9	1.1	2.5*	-13	-150
Cc1ccc(-n2ncc3c(NCc4ccco4)ncnc32)c(C)c1	11	0.9	1.2	1.1	-19	-9
Cc1cc(C)c(C)c(C(=O)CSc2nnc(-c3ccc4[nH]c(C)c(C)c4c3)o2)c1C	2	1	0.94	1.1	6	-10
Cc1cc(C)nc(N2CCN(C(=O)c3ccc(S(=O)(=O)N4CCCCCC4)cc3)CC2)n1	-9	1.1	1.1	0.9	-8	10
CCO[C@@H]1OC(C(=O)N2CCN(Cc3ccc4c(c3)OCO4)CC2)=C[C@H](c2cn(C(C)=O)c3ccccc23)[C@H]1CCCO	-2	1	1.1	0.57	-10	43*
Cn1c(=O)[nH]c(=O)c2c1nc(N1CCCCCC1)n2CCCSc1nc2ccccc2o1	i	6.8*	1	1.1	-1	-9
Cc1cccc(C(=O)NNc2ncnc3c2cnn3C)c1	-48	1.5	2.1*	1	-113	0
